Results reported in the EternaBench riboswitch data.

Test system: MS2 coat protein
Assay: apparent Kd, MS2 coat protein; higher = weaker binding; RNA-MaP array; FMN 200 µM where present
In short: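 Apparent Kd: the median of filtered binding-curve fits from single clusters. Designs were transcribed on Illumina sequencing-chip clusters by stalled E. coli RNA polymerase and titrated with SNAP-549-labelled MS2 coat protein from 0.7 or 1.5 nM, doubling to 3 µM, in 100 mM Tris-HCl pH 7.5, 80 mM KCl, 4 mM MgCl2, BSA, DTT, yeast tRNA and Tween-20. Each series ran without and then with constant ligand, and green signal was normalised to red-channel RNA signal and control-cluster median Fmax.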

[1] = designed as: OFF switch for flavin mononucleotide, no ligand
[2] = ligand present: flavin mononucleotide, designed as: OFF switch for flavin mononucleotide
[3] = designed as: ON switch for flavin mononucleotide, no ligand
[4] = ligand present: flavin mononucleotide, designed as: ON switch for flavin mononucleotide

Row | Sequence | apparent Kd [1] | apparent Kd [2] | apparent Kd [3] | apparent Kd [4]
1 | AUCAUGAGAGGAUAUACAUGAGGAUCACCCAUGUUGUUAACACCAUGAGCUCAUUUACGUAGAAGGCUCAUUUG | 28.1 nM | 51.9 nM |  | 
2 | AUCAUGUCAGGAUAUGUGAUAUGGAUCUUCGGAUCAAGUUCACAGAAGGGACAUGAGGAUCACCCAUGUCGAAC | 50.6 nM | 91.7 nM |  | 
3 | AUCCAGCGAGGAUAUACUUUGAUUUUUUCGUUUUGUCUCGAACAUGAGGAUCACCCAUGUAGAAGGUGCUUCAC | 67.1 nM | 59.8 nM |  | 
4 | AUCCGGCGUGUAGGAUAUGGAUCCGAUUAGGAUCCAGAAGGACAUGAGGAUCACCCAUGUACAUGUAAACAGUCAUCACCGGAA | 10.2 nM | 49.4 nM |  | 
5 | AUCGGAAUGUAGAAGGGUGACAUGAGGAUCACCCAUGUACAAAUGCGUUUUUCGGUAAUUGAUCCACAGGAUAUACUGUCCGAG |  |  | 1080 nM | 794 nM
6 | AUCGGGAGAGGAUAUACAUGAGGAUCACCCAUGUUGGGAACAUCGGUUUGUUAGUUGCGUAGAAGGCUCGGGCG | 46.4 nM | 66.3 nM |  | 
7 | AUCUACCUAGGAUAUACAUGAGGAUCACCCAUGUACAGUUUCAACUAGGGAAACACACGUAGAAGGAGGUAGAU | 13.6 nM | 32.6 nM |  | 
8 | AUCUACCUAGGAUAUACAUGAGGAUCACCCAUGUACAGUUUCAUCUAGGGAUACUCACGUAGAAGGAGGUAGAU | 36.6 nM | 21.5 nM |  | 
9 | AUCUAUCAUGUAGGAUAUGCGUGGCGAAGCUAUGCAGAAGGACAUGAGGAUCACCCAUGUCUUUCUGUCUGCGGACGGACAGGA | 23.6 nM | 72.7 nM |  | 
10 | AUCUCGUCAGGAUAUUGGAUCUGGAUCGAAAGGUCUAGGUCUAAGAAGGGACAUGAGGAUCACCCAUGUCUGGU | 22.9 nM | 69.6 nM |  | 
11 | AUCUGCUCGUCAGGAUAUACGUCACUGCGUCAGCAGUGUGGUAAGAUCACAUGAGGAUCACCCAUGUAGAAGGGACGAGCUGAU | 12.9 nM | 268 nM |  | 
12 | AUGAGGUUAGGAUAUACAUGAGGAUCACCCAUGUUGAAGGGUUAGGUAGGCGGAGCUGGUAGAAGGAACGGAGC | 57.3 nM | 36.9 nM |  | 
13 | AUGAGUAAAGCAGGAUAUCUAUUGUCUCUGUAACAUGAGGAUCACCCAUGUAGAGAAGGGCUUAGUCAUACUCUUCGGAGUUGA | 7.27 nM | 9.55 nM |  | 
14 | AUGCUAUACGAAGGAUAUGGUUACAUGAGGAUCACCCAUGUAUUUUUUGUGAUCUUGUUUAAGUUCCAGAAGGUCGUAUAGCUA | 486 nM | 617 nM |  | 
15 | AUGCUUCACACAGGAUAUACAUGAGGAUCACCCAUGUGUCCAAAGUAGCCGACACGAGCUACGUCGUAGAAGGGUGUGAAGCAU | 18.8 nM | 87.3 nM |  | 
16 | AUGCUUCACACAGGAUAUUACAACAUGAGGAUCACCCAUGUACAUGACAUGAGGAUCACCCAUGUUAAGAAGGGUGUGAAGCAU | 261 nM | 505 nM |  | 
17 | AUGGACGCAGGAUAUACAUGAGGAUCACCCAUGUGAGGUAGGUAAGUAGGAAGUGAAGGUAGAAGGGCGAGAGA | 67.2 nM | 95.3 nM |  | 
18 | AUGGACGUCGUAGGAUAUGUAGGAUUCUCCUACAUGAGGAUCACCCAUGUUGACAUGGAGGACGGACAGAAGGACGGUGUCCAU |  |  | 13.2 nM | 5.31 nM
19 | AUGGACGUCGUAGGAUAUGUAGGAUUCUCGUACAUGAGGAUCACCCAUGUUGACGUCGAGGACGGACAGAAGGGCGGUGUCCAU |  |  | 42.3 nM | 8.01 nM
20 | AUGGACGUCGUAGGAUAUGUAGGAUUCUCGUACAUGAGGAUCACCCAUGUUGACGUCGAGGACGGACAGAAGGGCGGUGUCUAU |  |  | 64.6 nM | 9.38 nM
21 | AUUACAUGAGGAUCACCCAUGUACGGCACGUUUCAAAACAGUGAGGAUAUACGAUAUGUAGGAACGUAGAAGGCACUGGGUGCA |  |  | 82.7 nM | 35.9 nM

Row | Sequence | apparent Kd [1] | apparent Kd [2] | apparent Kd [3] | apparent Kd [4]
22 | AUUAUAUAGAAAGGAUAUAGAAUAUUAUUUUAACAUGAGGAUCACCCAUGUAACCUUAUGUGUAGCUAGAAGGUUCAUUUAUUA | 61.8 nM | 78.1 nM |  | 
23 | AUUAUAUAGACAGGAUAUUGAUUAUUAUUUUAACAUGAGGAUCACCCAUGUAACCUUAUGUGUAGCAAGAAGGGUCAUUUAUUA | 84.3 nM | 185 nM |  | 
24 | AUUAUAUAGGUAGGAUAUAGAAUAUUAUUUUAACAUGAGGAUCACCCAUGUAACCUUAUGUGUAGCUAGAAGGACCAUUUAUUA | 78 nM | 154 nM |  | 
25 | AUUAUAUAGUCAGGAUAUAGAAUAUUAUUUUAACAUGAGGAUCACCCAUGUAACCUUAUGUGUAGCUAGAAGGGACAUUUAUUA | 85.5 nM | 131 nM |  | 
26 | AUUAUGACCGAGUUAUACUUCUAAACAUGAGGAUCACCCAUGUAGGAUAUCAGCACGAUAAGUGCUGAGAAGGACAUCUCGGUC | 13.7 nM | 14.6 nM |  | 
27 | AUUAUGUAAGGAUAUCUUACAUGUGACUUCGGUCACUGUCAAGAGAAGGUACAUGAGGAUCACCCAUGUAUGAC | 14 nM | 16.3 nM |  | 
28 | AUUAUUAUAAAUUAAGGAAGAAUCAGAAGGCGUUACAUGAGGAUCACCCAUGUUUUGUAUAGUAACGAGGAUAUGAUAUGGAAA | 17.5 nM | 14 nM |  | 
29 | AUUAUUAUAUUAUACAUGAGGAUCACCCAUGUUAUAAGUCAUGAGGAUAUGGUAUUGUAGUUAUUCCAGAAGGCAUUUAACUUA |  |  | 11.4 nM | 7.05 nM
30 | AUUAUUGACGUAGGAUAUUCUUACAUGAGGAUCACCCAUGUUAUUUGGGAACUAGGAAUAUUUUAGAAGAAGGACGUUGUUAAA |  |  | 230 nM | 173 nM
31 | AUUAUUUAUAGUUAUUGGUAUUUGACAGAAGGUGAAAGUGUCACAUGAGGAUCACCCAUGUUCUUCAAGGAUAUGUUGGUAUAC |  |  | 66.1 nM | 11.8 nM
32 | AUUAUUUAUAGUUAUUUUUAUUUUACAGAAGGUGAAUUAUUUACAUGAGGAUCACCCAUGUUCUUCAAGGAUAUGUUGUUAUAC |  |  | 49.4 nM | 22.1 nM
33 | AUUCAGUCAGGAUAUCGUUAAUUUAAUUGUUUGUUUUAGUUCGAGAAGGGACAUGAGGAUCACCCAUGUACUUA | 25.9 nM | 27.3 nM |  | 
34 | AUUCAGUCAGGAUAUCGUUAAUUUAAUUGUUUGUUUUAGUUCGAGAAGGGACAUGAGGAUCACCCAUGUACUUU | 20.2 nM | 19.3 nM |  | 
35 | AUUGAGAUAGCGAUAUGAUCGAGAGAUCAUGUCGCUAAGUUUAGAAGGACAUGAGGAUCACCCAUGUAGGAUAUGGGAGUAGAA |  |  | 128 nM | 57.5 nM
36 | AUUGAUAGCACAGGAUAUUGAGAUUUGAAUUGACAAGAAGGGUGUACAUGAGGAUCACCCAUGUAAUGGCUGCCUCGUUGAUUA | 57.8 nM | 132 nM |  | 
37 | AUUGAUGUUGAGGAUAUGCUUUUAUUUAUUAUAGCAGAAGGCGAUACAUGAGGAUCACCCAUGUUCAUGGCUUU | 11.8 nM | 14.9 nM |  | 
38 | AUUUAGAGAGGAUAUAUAUUGUGAAACAUGAGGAUCACCCAUGUAAUAAUAUGGAUGUAAAUAGAAGGCUCAUUUA | 38.1 nM | 34.9 nM |  | 
39 | AUUUAUGGCCAGAAGGACAUGAGGAUCACCCAUGUAGGAUAUGGACGAUUUUGCUCGGCGGUUCGUUAAGAAAGCACCGGUGGU |  |  | 16.5 nM | 7.39 nM
40 | AUUUAUGUCAUAGGAUAUAUAAAUAAAUUUAUAACAUGAGGAUCACCCAUGUACUUUAGUAUGAGGUAGAAGGAUGAUAAGAGU |  |  | 35.1 nM | 26.7 nM
41 | AUUUCCAGAGGAUAUGCGAGGGUGUACCUCUAACAGCGCAAACAUGAGGAUCACCCAUGUAGAAGGCUGAUCAU | 56.5 nM | 54.8 nM |  | 
42 | AUUUCGUUAGCAGGAUAUGGACAGGCCUGUCCGUAUUGAGUCAGUAACAUGAGGAUCACCCAUGUCCAGAAGGGCUCGAAGUAU | 7.83 nM | 15.3 nM |  | 
